Compound activity from PubChem.
Shown are actives, neighbours in structure and some others; about 3.5% of the full set was active somewhere.
RGS4 act – RGS4 potentiators or activators, primary screen, cell-based, HEK293 M3R inducible RGS4, calcium flux; AID 463111, 2010; 310,000 compounds, 0.92% hits; carbachol calcium flux Fluo4; hits give low values; B-score at 10 µM;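 active means B-score of the integrated calcium signal more than 4 SD below the library mean, with starting fluorescence not abnormally high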;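 further: negative B-score means reduced calcium response which marks RGS4 activation or potentiation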
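Detection: kinetic calcium fluorescence imaging with Fluo4-AM dye, 2 µM / Material: HEK293 cells with stable M3R and inducible RGS4 / Schedule: recording 10 s baseline at 1 Hz, 100 s post-agonist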
MrgX1 antagonist – antagonists of human MrgX1 receptor, primary screen, HEK293 cells, Fluo-4 calcium flux. Mas-related G-protein coupled receptor member X1 (Homo sapiens), Q96LB2. BAM8-22 antagonism; hits give low values. B-score at 10 µM. 310,000 compounds, 1.3% hits. AID 588676, 2011;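 active means calcium-response B-score plate-corrected more than 3 library SD below zero, starting fluorescence within 5 deviations, no agonist response on first addition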;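 further: peak minus trough fluorescence over baseline after final BAM8-22 challenge near maximal dose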
Target sequence (Q96LB2 whole entry, looked up): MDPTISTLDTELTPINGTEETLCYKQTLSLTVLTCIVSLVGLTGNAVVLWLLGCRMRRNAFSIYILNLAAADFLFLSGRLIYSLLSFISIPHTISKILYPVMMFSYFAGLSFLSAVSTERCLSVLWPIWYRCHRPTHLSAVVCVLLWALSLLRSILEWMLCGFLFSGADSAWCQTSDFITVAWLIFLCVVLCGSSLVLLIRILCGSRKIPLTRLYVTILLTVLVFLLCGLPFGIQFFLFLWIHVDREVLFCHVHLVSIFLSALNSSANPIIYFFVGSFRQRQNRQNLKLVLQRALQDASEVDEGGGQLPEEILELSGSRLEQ
MrgX1 ag – agonists of human MrgX1 receptor, primary screen, HEK293 cells, Fluo-4 calcium flux. Fluo-4 calcium fluorescence, agonist mode; hits give high values. Mas-related G-protein coupled receptor member X1 (Homo sapiens), Q96LB2. AID 588627, 2011. 310,000 compounds, 0.44% hits. B-score at 10 µM;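 active means calcium response B-score plate-corrected fluorescence ratio at least 3 library SD, with starting fluorescence B-score inside 5 SD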
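Material: HEK293 cells stably expressing human MrgX1 receptor | Quantity: 15,000 cells per well | Times: Cells plated overnight, dye loaded 0.5 h 37 °C, 0.5 h room temperature | Measured by: Kinetic Fluo-4 NW fluorescence of intracellular calcium | Control set: Positive and negative controls per plate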
MrgX1 PAM – positive allosteric modulators of MrgX1, primary screen, HEK293 cells, Fluo-4 calcium flux; Mas-related G-protein coupled receptor member X1 (Homo sapiens), Q96LB2; FDSS; hits give high values; B-score at 10 µM; 310,000 compounds, 0.63% hits;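 active means plate-corrected calcium response at least 3 library SD above typical, normal starting fluorescence, not activating the receptor alone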;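 further: compound read alongside a low EC10 to EC30 dose of BAM8-22 agonist; peak minus trough fluorescence over baseline measured at the second addition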
RGS4 block – RGS4 inhibitors, primary screen, cell-based, HEK293 M3R inducible RGS4, calcium flux; 310,000 compounds, 0.45% hits; B-score at 10 µM; Fluo-4 calcium flux; hits give high values; triggered by carbachol at its EC20;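 active means B-score, a plate-corrected calcium signal, over three deviations above library mean, with baseline fluorescence within five deviations of library mean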;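 further: RGS4 expression induced by doxycycline in cells with stable M3 receptor; B-score is computed from the integrated fluorescence ratio over baseline after carbachol; higher B-score means a larger calcium signal and so more RGS4 inhibition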
Target sequence (P49798 whole entry, looked up): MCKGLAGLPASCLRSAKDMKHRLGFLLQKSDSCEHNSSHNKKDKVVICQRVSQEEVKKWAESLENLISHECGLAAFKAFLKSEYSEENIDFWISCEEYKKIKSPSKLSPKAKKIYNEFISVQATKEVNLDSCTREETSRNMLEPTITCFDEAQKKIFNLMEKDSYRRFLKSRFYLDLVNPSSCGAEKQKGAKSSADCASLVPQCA
RGS4 act valid – reduced carbachol calcium response, RGS4-induced M3R cells, confirmation, RGS4 activator project, cell-based, HEK293 M3R/RGS4 inducible, calcium flux, duplicate | 1,100 compounds, 89% hits | inhibition, % at 10 µM | shares compounds with RGS4 act | carbachol calcium flux Fluo4 | AID 602282, 2012;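 active means inhibition above 3 SD of the buffer control wells, cut at about 41% in these data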;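 further: signal is the integrated peak-minus-minimum Fluo4 fluorescence over baseline ratio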
M3R Ca counter – activity in cells without induced RGS4 expression; shares compounds with RGS4 act; HEK293 M3R non-induced RGS4, Fluo4 calcium flux; after carbachol challenge at its EC90; inhibition, % at 10 µM; 1,100 compounds, 82% hits; AID 602283;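 active means inhibition exceeding 3 SD of buffer-only control wells, cut at about 26% in these data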;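 further: percent drop in integrated peak-minus-baseline over baseline Fluo4 ratio after carbachol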
Each line names hits and unclear results; the compound was inactive in the other large screens (follow-up assays come after a bar, where shown).

N#Cc1ccsc1NC(=O)CCN1CCN(C(c2ccccc2)c2ccccc2)CC1	RGS4 act -9.12 | RGS4 act valid 74.0 | M3R Ca counter 83.8
COc1ccc(Cc2nnc(SCC(=O)c3ccc4c(c3)OCO4)o2)cc1	none
Cc1ccc(Cl)cc1N1CCN(C(=S)NCCc2ccccc2)CC1	RGS4 act -12 | RGS4 act valid 94 | M3R Ca counter 67
Cc1ccc(S(=O)(=O)NC(CC(C)C)C(=O)Oc2ccc3c4c(c(=O)oc3c2)CCC4)cc1 (stereo not given)	RGS4 act -9.4 | RGS4 act valid 92 | M3R Ca counter 92
CCOC(=O)CNc1nc(Cl)nc(NC(C)(C)C)n1	none
CC1CCN(S(=O)(=O)c2ccc3c(ccn3CCC(=O)NC(C)C)c2)CC1	RGS4 act -7.88 | RGS4 act valid inactive | M3R Ca counter inactive
CN(Cc1ccccc1)S(=O)(=O)c1ccc(NS(=O)(=O)Cc2ccccc2)cc1	RGS4 act -8.84 | RGS4 act valid 85.0 | M3R Ca counter 57.3
CN(CC1CCCN(CCc2cccc(C(F)(F)F)c2)C1)C(=O)c1cc2ccccc2o1 (stereo not given)	RGS4 act -12 (no result: MrgX1 antagonist, MrgX1 ag, MrgX1 PAM) | RGS4 act valid 92 | M3R Ca counter 74
CN1/C(=C\C(=O)Nc2ccc(Cl)cc2)C(C)(C)c2ccccc21	RGS4 act -9.71 | RGS4 act valid 91.5 | M3R Ca counter 94.8
CCOc1ccccc1NC(=O)CCN1CCN(S(=O)(=O)c2ccc(Br)cc2)CC1	none
c1ccc(C(c2ccccc2)c2noc(CN3CCN(CC4CC4)CC3)n2)cc1	RGS4 act -8 | RGS4 act valid 93 | M3R Ca counter 78
CCCn1nnnc1NCc1ccc(N(CC)CC)cc1	none
Cc1ccn2c(c1)nc(=O)c1cc(S(=O)(=O)N3CCOCC3)ccc12	none
O=C(CN1C(=O)NC2(CCCCC2)C1=O)Oc1ccc2c(C(F)(F)F)cc(=O)oc2c1	none
CC(C)c1ccc(OCc2ccc(C(=O)N3CCCC3)o2)cc1	RGS4 act -12.2 | RGS4 act valid 83.0 | M3R Ca counter 83.8
COc1ccc(-c2nc3cnccn3c2NCc2ccccc2)cc1SC1CCCCC1	RGS4 act -11 | RGS4 act valid 92 | M3R Ca counter 86
CCN(CC1CCCN(CCc2cccc(F)c2)C1)C(=O)c1cc2ccccc2o1 (stereo not given)	RGS4 act -7.7 | RGS4 act valid 78 | M3R Ca counter 30
CC(C)(C)N(Cc1ccccc1)C(=O)c1ccc2c(c1)OCCO2	RGS4 act -9.2 | RGS4 act valid 92 | M3R Ca counter 54
CSc1cccc(CN2CCN(CCc3ccccc3)C(CCO)C2)c1 (stereo not given)	none
COc1cccc(-c2cccc(NC(=O)C3CCN(Cc4ccon4)CC3)c2)c1	none
CC(C)(C)c1ccccc1OCC(=O)Nc1ccccc1C(=O)NCc1cccnc1	RGS4 act -11 | RGS4 act valid 88 | M3R Ca counter 59
OC(CN1CCN(C(c2ccccc2)c2ccccc2)CC1)c1ccc(Br)cc1 (stereo not given)	RGS4 act -13 | RGS4 act valid 92 | M3R Ca counter 79
O=C(CNC1CCCCCC1)Nc1ccc(S(=O)(=O)NC2CC2)cc1	RGS4 act -7.7 | RGS4 act valid 64 | M3R Ca counter 84
CCOC(=O)Cn1c(-c2ccccc2)cc(SC)c(C#N)c1=O	RGS4 act -9.2 | RGS4 act valid 90 | M3R Ca counter 79
COC(c1ccccc1)(c1ccccc1)C(Oc1nccc(C)n1)C(=O)O (stereo not given)	none
COc1ccc(S(=O)(=O)N(C)C)cc1NC(=O)[C@H](Cc1ccccc1)N1C(=O)c2ccccc2C1=O	RGS4 act -9.4 | RGS4 act valid 93 | M3R Ca counter 58
COc1ccc2c(c1)c(C(=O)CN1CCCCC1)c(C)n2C	none
CC(C)n1cc([C@@H]2C[C@H]3CN(Cc4cccc(Cl)c4)C(=O)[C@]34CCCN24)cn1	RGS4 act -7.6 | RGS4 act valid 46 | M3R Ca counter 84
CN(C)CCC(=O)N1c2ccccc2Sc2ccc(Cl)cc21	RGS4 act -14.3 | RGS4 act valid 93.5 | M3R Ca counter 98.3
CC(NS(=O)(=O)CCNC(=O)c1ccccc1)c1ccccc1 (stereo not given)	none
COC(=O)C1=C(C)N(c2ccc(OC)cc2)C(C)=C(C(=O)OC)C1c1ccc(OC)cc1	RGS4 act -8.96 | RGS4 act valid inactive | M3R Ca counter inactive
COc1ccc(-c2cc(OC)c3c(C)oc(C)c3c(=O)c2)cc1OC	none
O=C(O)CCCN1C(=O)/C(=C/c2ccncc2)SC1=S	none
Brc1cccc(C2Nc3cccc4cccc(c34)N2)c1	none
CCOC(=O)c1c(NC(=O)/C=C/C(=O)O)sc(C)c1-c1ccc(C(C)(C)C)cc1	RGS4 act -12, MrgX1 antagonist -5.2 | RGS4 act valid 92 | M3R Ca counter 90
O=C(c1ccc(Cl)c([N+](=O)[O-])c1)N1CCCc2ccccc21	none
Cc1ccc2nc(SCC(=O)Nc3cc(C)on3)c(C)cc2c1	none
CC(C)CSC1=NSC2=NC(=O)/C(=C\c3cccs3)C(=N)N12	none
NCCCC(=O)N1c2ccccc2Sc2ccc(Cl)cc21	RGS4 act -7.88 | RGS4 act valid 91.0 | M3R Ca counter 84.8
CCOC(=O)C1=C(C)NC(C)=C(C(=O)OCC)C1C(=O)OCC(=O)NC1(C#N)CCCCC1	RGS4 act -11 | RGS4 act valid 46 | M3R Ca counter inactive
Cc1cccn2c(=O)c3cc(C(=O)NCc4ccco4)c(=N)n(CCc4ccccc4)c3nc12	none (no result: RGS4 act, RGS4 block)
CSCCC(NC(=O)c1cccc([N+](=O)[O-])c1)C(=O)OCC(=O)N1CCCC1=O (stereo not given)	none
CCCc1cc(C(=O)N2CCN(c3ccc(C(F)(F)F)cn3)CC2)sc1C	RGS4 act -11 | RGS4 act valid 83 | M3R Ca counter 56
CCCCC(=O)NNC(=S)NC(=O)c1ccc([N+](=O)[O-])cc1	none
CCN(Cc1ccc(NC(C)=O)cc1)CC1CCCN(CCc2cccc(F)c2)C1 (stereo not given)	none
C#CCOCCOCCOCCNc1nc(N2CCN(C(=O)CCCCCCCCCCNC(=O)[C@H]([C@@H](C)CC)n3cc(CCCCCN)nn3)CC2)nc(N2CCN(C(=O)CCCCCCCCCCNC(=O)[C@H](CCCCN)n3cc(CCCC(=O)O)nn3)CC2)n1	none (no result: RGS4 act, RGS4 block)
CCc1nnc(NC(=O)c2sc3nc4cc(C)ccc4cc3c2N)s1	RGS4 act -8.8 | RGS4 act valid 72 | M3R Ca counter 32
